Test [1] has as its system K562. Briefly: Antiproliferative activity against human K562 cells assessed as reduction in cell viability after 48 hrs by MTT assay. Format: functional, cell-based. The conditions noted are these: K562, 48 h.
For test [2], the system named is HEL. In words: Antiproliferative activity against HEL cells harboring JAK2 V617F mutant assessed as reduction in cell viability after 48 hrs by MTT assay. The conditions noted are these: Homo sapiens. Format: functional, cell-based.
Test [3] concerns the target Tyrosine-protein kinase JAK2 (Homo sapiens, UniProt O60674). In words: Inhibition of recombinant human JAK2 using Ulight-CAGAGAIETDKEYYTVKD as substrate measured after 60 mins by LANCE assay. In general terms: Time-resolved FRET reads energy transfer from a long-lived donor to a nearby acceptor.
Test [4] has as its target Histone deacetylase. Briefly: Inhibition of HDAC in human HeLa nuclear extract using Boc-Lys(acetyl)-AMC as substrate preincubated for 5 mins followed by substrate addition and measured after 30 mins by fluorescence assay. Format: cell-based.
Test [5] concerns the target T1, Histone deacetylase (Homo sapiens) (UniProt Q13547+O15379+Q9UBN7+Q92769+Q9UQL6+Q8WUI4+Q9BY41+Q96DB2+P56524+Q9UKV0+Q969S8). Briefly: Potency index, ratio of SAHA IC50 to test compound IC50 for inhibition of HDAC in human HeLa cell nuclear extract. It counts as cell-based. Summed up: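 HeLa cell nuclear extract was incubated with serial concentrations of compound for 5 min at 37 °C. Boc-Lys(acetyl)-AMC substrate was added for 30 min at 37 °C, then developer containing trypsin and TSA for 20 min. Fluorescence was read at ex 390/em 460 nm against control wells.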

Test [6] relates to MOLT-4. Briefly: Antiproliferative activity against human MOLT4 cells assessed as reduction in cell viability after 48 hrs by MTT assay. It counts as functional, cell-based. To be noted: MOLT-4, 48 h. Summed up: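 Cells kept in RPMI1640 with 10% FBS at 37 °C, 5% CO2. Seeded and grown for 12 h, then exposed to a range of compound concentrations for 48 h. 0.5% MTT added for 4 h, formazan dissolved in DMSO, absorbance read at 570 nm.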
For orientation: Tetrazolium assays rely on reduction of a dye to a coloured formazan, in cell work by metabolically active cells.

Test [7] relates to Jurkat. Briefly: Antiproliferative activity against human Jurkat cells assessed as reduction in cell viability after 48 hrs by MTT assay. Format: functional, cell-based.
Test [8] has as its target Tyrosine-protein kinase JAK1 (Homo sapiens, UniProt P23458). Briefly: Inhibition of recombinant human JAK1 using Ulight-CAGAGAIETDKEYYTVKD as substrate measured after 60 mins by LANCE assay. In outline:
(§1)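 Human recombinant JAK enzyme assays run by a contract lab. IC50 was taken from a non-linear curve fit, with all parameters allowed to float. Assays were run in replicate (n>2) and reported as mean ± SD.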

Test [9] addresses T2, Tyrosine-protein kinase JAK3 (Homo sapiens, UniProt P52333).
T2 sequence (P52333 whole entry): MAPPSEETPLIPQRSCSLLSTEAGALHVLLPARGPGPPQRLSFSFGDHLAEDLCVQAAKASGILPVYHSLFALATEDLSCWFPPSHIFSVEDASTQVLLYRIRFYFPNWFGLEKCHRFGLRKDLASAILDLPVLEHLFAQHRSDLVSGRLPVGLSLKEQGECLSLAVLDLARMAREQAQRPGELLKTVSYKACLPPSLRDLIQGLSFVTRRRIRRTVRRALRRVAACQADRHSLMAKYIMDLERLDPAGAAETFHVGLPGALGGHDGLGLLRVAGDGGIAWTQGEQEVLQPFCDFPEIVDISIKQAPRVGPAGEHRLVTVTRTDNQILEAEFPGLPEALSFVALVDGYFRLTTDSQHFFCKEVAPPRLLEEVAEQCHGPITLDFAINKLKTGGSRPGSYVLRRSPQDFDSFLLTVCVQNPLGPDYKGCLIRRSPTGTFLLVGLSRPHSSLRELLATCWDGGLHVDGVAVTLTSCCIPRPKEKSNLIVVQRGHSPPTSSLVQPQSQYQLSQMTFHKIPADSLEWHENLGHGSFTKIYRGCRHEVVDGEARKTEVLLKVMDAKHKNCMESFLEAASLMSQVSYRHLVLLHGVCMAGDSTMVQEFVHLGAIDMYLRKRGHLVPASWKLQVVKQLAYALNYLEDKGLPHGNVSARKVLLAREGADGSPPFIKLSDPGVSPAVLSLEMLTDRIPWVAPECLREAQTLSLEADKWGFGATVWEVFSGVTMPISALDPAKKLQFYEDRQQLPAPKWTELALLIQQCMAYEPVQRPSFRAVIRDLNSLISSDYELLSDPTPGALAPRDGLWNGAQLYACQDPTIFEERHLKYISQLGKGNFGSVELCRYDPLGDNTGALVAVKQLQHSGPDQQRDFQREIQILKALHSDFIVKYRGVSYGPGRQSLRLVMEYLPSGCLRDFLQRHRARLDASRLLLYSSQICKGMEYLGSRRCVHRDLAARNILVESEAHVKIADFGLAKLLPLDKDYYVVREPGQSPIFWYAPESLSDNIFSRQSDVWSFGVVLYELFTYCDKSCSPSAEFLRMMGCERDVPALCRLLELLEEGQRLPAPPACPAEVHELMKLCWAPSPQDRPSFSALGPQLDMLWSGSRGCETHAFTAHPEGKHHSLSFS
Briefly: Inhibition of recombinant human JAK3 using Ulight-CAGAGAIETDKEYYTVKD as substrate measured after 60 mins by LANCE assay.

The target in test [10] is Non-receptor tyrosine-protein kinase TYK2 (Homo sapiens, UniProt P29597). In words: Inhibition of recombinant human TYK2 using Ulight-CAGAGAIETDKEYYTVKD as substrate measured after 60 mins by LANCE assay. In outline: as §1
Test [11] addresses T3, Histone deacetylase 2 (Homo sapiens, UniProt Q92769). In words: Inhibition of HDAC2 (unknown origin) using Boc-Lys(acetyl)-AMC as substrate preincubated for 5 mins followed by substrate addition and measured after 30 mins by fluorescence assay.
Test [12] deals with T4, Protein deacetylase HDAC6 (Homo sapiens, UniProt Q9UBN7).
T4 sequence (Q9UBN7 whole entry): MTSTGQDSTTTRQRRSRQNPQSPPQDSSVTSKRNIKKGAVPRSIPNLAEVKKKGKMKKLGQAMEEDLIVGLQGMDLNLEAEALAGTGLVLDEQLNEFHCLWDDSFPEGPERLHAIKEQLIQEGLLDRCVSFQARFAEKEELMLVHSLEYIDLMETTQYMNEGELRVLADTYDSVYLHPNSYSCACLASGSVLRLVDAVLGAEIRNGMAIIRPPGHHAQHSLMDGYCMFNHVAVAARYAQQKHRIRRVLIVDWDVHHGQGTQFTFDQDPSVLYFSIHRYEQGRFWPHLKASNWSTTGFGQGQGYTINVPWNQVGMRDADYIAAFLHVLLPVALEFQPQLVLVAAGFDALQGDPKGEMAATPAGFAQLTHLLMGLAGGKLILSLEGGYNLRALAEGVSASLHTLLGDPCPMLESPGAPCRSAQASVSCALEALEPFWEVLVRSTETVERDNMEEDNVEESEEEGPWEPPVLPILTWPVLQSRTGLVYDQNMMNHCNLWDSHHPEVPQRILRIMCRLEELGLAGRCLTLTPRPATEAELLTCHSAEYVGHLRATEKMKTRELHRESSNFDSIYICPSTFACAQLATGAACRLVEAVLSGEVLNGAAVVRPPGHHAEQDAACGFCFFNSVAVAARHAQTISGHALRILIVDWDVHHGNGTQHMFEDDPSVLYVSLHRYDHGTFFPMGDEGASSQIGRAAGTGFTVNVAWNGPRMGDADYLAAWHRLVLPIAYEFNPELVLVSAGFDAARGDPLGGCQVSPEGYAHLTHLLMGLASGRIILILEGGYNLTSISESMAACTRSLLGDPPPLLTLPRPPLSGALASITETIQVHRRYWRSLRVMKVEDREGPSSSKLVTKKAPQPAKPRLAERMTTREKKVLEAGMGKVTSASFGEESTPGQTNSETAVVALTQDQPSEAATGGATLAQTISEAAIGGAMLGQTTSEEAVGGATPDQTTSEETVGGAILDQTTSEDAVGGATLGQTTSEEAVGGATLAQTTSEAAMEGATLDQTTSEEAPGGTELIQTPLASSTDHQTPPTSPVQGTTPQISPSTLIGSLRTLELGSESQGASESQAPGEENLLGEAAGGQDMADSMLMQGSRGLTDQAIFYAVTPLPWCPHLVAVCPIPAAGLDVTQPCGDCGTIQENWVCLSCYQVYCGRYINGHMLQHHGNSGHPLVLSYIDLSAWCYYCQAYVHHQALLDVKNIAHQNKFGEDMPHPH
In words: Inhibition of HDAC6 (unknown origin) using Boc-Lys(acetyl)-AMC as substrate preincubated for 5 mins followed by substrate addition and measured after 30 mins by fluorescence assay.

Test [13] deals with T5, Histone deacetylase 8 (Homo sapiens, UniProt Q9BY41).
T5 sequence (Q9BY41 whole entry): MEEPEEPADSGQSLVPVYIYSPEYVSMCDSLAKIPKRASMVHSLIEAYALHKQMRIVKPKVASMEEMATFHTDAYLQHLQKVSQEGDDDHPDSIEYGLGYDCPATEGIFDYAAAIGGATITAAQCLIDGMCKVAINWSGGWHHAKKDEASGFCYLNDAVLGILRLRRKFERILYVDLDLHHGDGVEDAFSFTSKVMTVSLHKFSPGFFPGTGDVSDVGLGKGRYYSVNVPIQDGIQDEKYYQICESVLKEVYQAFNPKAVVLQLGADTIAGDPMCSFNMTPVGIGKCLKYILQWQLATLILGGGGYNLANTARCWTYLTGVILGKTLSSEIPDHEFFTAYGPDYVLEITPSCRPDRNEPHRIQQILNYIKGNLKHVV
In words: Inhibition of HDAC8 (unknown origin) using Boc-Lys(trifluoroacetyl)-AMC as substrate preincubated for 5 mins followed by substrate addition and measured after 30 mins by fluorescence assay.

Test [14] deals with T3, Histone deacetylase 2. The conditions noted are these: A549, at 80 to 400 nM.
In test [15] the target is T1, Histone deacetylase (Homo sapiens). In words: Inhibition of HDAC in human HeLa nuclear extract at 10 uM using Boc-Lys(acetyl)-AMC as substrate preincubated for 5 mins followed by substrate addition and measured after 30 mins by fluorescence assay. Format: cell-free. In outline:
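HeLa nuclear extract mixed with compound and held at 37 °C for 5 min. Boc-Lys(acetyl)-AMC added and incubated 30 min at 37 °C. Quenched with developer containing trypsin and trichostatin A, then 20 min at 37 °C. Fluorescence read at ex 390/em 460 nm; inhibition calculated relative to control wells.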

SMILES strings stand for the structures. Calls of active or inactive are those of the source. No cut-off for these calls is given here.

Sequence of Tyrosine-protein kinase JAK2 (O60674 whole entry): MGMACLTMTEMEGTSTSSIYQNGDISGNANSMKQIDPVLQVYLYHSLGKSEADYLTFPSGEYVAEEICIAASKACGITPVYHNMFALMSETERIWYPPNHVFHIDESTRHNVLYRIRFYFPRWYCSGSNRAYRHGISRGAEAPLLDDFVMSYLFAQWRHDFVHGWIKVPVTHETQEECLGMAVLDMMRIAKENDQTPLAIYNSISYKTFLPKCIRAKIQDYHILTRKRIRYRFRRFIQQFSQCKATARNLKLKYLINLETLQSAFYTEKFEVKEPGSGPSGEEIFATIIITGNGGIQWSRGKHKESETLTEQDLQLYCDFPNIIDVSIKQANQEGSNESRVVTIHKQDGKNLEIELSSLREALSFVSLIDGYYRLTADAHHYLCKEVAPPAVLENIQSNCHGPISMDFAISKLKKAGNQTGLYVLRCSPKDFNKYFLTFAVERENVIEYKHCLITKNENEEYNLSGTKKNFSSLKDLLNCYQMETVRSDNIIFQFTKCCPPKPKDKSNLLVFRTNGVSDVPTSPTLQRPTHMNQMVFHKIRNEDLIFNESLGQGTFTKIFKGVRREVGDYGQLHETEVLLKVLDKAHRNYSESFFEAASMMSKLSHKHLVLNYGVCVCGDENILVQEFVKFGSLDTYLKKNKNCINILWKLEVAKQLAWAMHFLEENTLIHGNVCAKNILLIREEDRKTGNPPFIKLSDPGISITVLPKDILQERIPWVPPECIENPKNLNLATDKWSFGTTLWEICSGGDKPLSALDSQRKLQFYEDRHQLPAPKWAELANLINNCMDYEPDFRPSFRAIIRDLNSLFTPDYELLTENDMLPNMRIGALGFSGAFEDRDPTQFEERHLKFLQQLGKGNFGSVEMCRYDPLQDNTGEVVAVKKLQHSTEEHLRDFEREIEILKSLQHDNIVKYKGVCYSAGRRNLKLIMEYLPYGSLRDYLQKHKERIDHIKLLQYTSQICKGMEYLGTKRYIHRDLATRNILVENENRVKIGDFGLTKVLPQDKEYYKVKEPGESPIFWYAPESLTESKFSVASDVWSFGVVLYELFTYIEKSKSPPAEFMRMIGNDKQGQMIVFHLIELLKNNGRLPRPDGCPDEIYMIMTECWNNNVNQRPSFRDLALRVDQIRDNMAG
T3 sequence (Q92769 whole entry): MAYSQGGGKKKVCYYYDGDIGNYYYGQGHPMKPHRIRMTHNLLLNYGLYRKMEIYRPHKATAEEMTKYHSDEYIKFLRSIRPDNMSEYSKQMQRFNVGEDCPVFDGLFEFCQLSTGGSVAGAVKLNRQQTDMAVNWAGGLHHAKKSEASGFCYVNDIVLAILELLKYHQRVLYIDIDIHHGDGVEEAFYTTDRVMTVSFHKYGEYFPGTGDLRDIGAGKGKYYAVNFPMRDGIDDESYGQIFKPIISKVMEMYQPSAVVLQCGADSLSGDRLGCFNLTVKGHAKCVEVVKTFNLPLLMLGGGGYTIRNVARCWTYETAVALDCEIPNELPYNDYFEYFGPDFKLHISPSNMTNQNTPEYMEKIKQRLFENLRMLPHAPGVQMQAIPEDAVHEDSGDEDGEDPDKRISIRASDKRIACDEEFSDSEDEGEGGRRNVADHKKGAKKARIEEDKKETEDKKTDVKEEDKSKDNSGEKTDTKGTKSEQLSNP
Sequence of Tyrosine-protein kinase JAK1 (P23458 whole entry): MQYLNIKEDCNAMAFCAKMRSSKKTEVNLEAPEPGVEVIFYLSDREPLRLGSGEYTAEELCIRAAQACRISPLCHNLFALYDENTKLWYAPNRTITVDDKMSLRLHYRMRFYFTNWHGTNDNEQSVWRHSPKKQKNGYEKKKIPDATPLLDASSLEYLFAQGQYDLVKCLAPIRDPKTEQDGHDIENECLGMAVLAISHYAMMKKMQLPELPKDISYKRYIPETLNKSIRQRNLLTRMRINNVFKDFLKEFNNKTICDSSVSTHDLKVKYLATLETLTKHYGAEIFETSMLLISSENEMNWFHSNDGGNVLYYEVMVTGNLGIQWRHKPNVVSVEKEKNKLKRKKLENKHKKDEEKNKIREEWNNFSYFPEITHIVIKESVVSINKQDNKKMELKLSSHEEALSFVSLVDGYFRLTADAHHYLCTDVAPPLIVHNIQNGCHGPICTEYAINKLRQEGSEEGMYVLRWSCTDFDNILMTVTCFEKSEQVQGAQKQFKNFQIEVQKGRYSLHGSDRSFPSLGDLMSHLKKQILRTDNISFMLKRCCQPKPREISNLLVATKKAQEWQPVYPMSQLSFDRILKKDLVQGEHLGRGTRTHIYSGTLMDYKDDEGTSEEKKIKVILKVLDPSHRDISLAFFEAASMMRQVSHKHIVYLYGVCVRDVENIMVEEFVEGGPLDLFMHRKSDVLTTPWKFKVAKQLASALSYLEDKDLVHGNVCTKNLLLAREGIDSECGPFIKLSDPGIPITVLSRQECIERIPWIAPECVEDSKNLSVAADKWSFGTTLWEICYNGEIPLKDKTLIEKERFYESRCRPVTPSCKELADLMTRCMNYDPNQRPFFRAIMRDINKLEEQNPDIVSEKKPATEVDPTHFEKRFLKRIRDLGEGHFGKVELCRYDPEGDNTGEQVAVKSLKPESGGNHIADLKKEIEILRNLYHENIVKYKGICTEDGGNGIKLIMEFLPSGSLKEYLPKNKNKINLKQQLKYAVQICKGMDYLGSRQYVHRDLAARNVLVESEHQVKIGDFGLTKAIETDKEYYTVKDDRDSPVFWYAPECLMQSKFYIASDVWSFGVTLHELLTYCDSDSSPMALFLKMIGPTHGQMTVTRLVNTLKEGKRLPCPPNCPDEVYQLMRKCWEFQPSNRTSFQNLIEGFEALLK
Sequence of Non-receptor tyrosine-protein kinase TYK2 (P29597 whole entry): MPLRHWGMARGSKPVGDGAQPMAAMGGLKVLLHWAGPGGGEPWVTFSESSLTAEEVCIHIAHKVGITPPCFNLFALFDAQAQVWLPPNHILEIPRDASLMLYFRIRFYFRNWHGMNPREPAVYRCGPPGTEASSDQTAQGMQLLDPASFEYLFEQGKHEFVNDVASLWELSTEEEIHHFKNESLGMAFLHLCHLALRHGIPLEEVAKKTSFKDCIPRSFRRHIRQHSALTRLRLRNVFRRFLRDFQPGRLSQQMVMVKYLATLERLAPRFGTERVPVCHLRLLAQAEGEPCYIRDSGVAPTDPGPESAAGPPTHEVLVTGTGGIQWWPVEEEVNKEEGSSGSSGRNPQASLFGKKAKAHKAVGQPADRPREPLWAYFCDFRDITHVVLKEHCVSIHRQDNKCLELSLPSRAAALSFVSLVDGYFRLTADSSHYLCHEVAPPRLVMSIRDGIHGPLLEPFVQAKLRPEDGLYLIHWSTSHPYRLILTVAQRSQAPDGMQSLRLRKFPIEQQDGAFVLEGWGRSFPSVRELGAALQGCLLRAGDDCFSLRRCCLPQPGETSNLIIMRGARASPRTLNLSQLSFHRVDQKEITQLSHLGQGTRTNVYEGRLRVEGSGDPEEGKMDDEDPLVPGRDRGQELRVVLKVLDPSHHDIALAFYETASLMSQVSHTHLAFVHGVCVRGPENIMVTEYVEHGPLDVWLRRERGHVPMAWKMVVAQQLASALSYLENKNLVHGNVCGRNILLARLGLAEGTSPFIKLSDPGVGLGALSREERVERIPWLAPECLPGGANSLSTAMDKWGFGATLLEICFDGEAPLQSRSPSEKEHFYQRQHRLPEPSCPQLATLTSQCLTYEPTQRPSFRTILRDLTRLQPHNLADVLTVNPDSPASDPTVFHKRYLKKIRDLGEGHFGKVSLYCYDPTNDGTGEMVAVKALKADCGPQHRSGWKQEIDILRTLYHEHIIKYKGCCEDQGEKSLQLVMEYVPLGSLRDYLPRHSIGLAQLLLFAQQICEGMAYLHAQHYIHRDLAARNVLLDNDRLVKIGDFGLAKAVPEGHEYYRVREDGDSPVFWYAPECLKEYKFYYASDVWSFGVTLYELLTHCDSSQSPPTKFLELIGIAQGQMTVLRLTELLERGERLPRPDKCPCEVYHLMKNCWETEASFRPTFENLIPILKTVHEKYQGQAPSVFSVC

Consider `O=C(CCCCCCn1cc(Nc2ncc(Cl)c(Nc3ccc(F)cc3)n2)cn1)NO`, for which the IC50 (usually the concentration that gives 50% inhibition) in [1] worked out at 500 nM; in test [2], 210 nM; in test [3], 15 nM; in [4], 3 nM; in test [6], 220 nM; in [7], 120 nM. Further, the Ratio IC50 in [5] is over 50.

Consider `O=C(CCCCCCn1cc(Nc2ncc(F)c(Nc3ccc(F)cc3)n2)cn1)NO`, for which the 50% inhibitory concentration (IC50) in [3] is over 100 nM; in test [4], 3 nM. In test [5], the Ratio IC50 was over 50.

Take `O=C(CCCCCCn1cc(Nc2ncc(Cl)c(Nc3ccc(Cl)cc3)n2)cn1)NO`: the half-inhibitory concentration (IC50) in [1] turned out to be 320 nM; in test [2], 120 nM; in test [3], 14 nM; in test [4], 2 nM; in test [8] it was 10 nM; in test [9], 7.6 nM. Also, the IC50 is 94 nM in test [10], 120 nM in test [6] and 100 nM in test [7]. For the same molecule, in test [5], the Ratio IC50 was over 50.

Regarding `CNc1nc(Nc2cnn(CCCCCCC(=O)NO)c2)ncc1Cl`, the concentration for half-maximal inhibition (IC50) in [1] was 590 nM; in [2], 100 nM; in test [3] it was 36 nM; in test [4], 15 nM; in [11], 190 nM; in test [12] it was 29 nM. The IC50 is 4.07 µM in [13], 110 nM in test [6] and 70 nM in test [7]. In test [14], the inhibition result was “Active”.

For the molecule `Clc1cccc(Nc2nc(Nc3cn[nH]c3)ncc2Cl)c1`, in [15], the inhibition result is “inactive”.

`COc1ccc(Nc2nc(Nc3cnn(CCCCCCC(=O)NO)c3)ncc2Cl)cc1`: the half-maximal inhibitory concentration (IC50) in test [1] is 620 nM; in test [2] it was 210 nM; in test [3], 10 nM; in [4] it was 3 nM; in test [6], 170 nM; in test [7], 130 nM. Further, the Ratio IC50 in test [5] was over 50.

Regarding `O=C(CCCCCCn1cc(Nc2ncc(Cl)c(NC3CC3)n2)cn1)NO`, the IC50 came to 380 nM in test [1]; 80 nM in test [2]; 13 nM in test [4]; 14 nM in [8]; 2 nM in test [9]; 12 nM in test [10]. In addition, the half-inhibitory concentration (IC50) in test [6] amounted to 150 nM; in test [7], 50 nM.

The record behind these values is ChEMBL document CHEMBL4346670, “Discovery of Novel Janus Kinase (JAK) and Histone Deacetylase (HDAC) Dual Inhibitors for the Treatment of Hematological Malignancies” (J Med Chem, 2019).
